Shown are actives, neighbours in structure and some others; about 6.6% of the full set was active somewhere.
BAP1 inh = inhibitors of human BAP1 deubiquitinase | Q92560 | recombinant BAP1, Ub-AMC hydrolysis fluorescence kinetic; active compounds read low | calls only at 20 µM | 72,000 tested, 0.48% active;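 active means activity remaining at or below 50% of control, provided the compound also passes the data quality filters; inactive means the rest, including low values that fail the filters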
M1 antag = blocks the rat M1 muscarinic receptor response to acetylcholine | P08482 | CHO-M1 cells, Fluo-4 calcium, ACh EC80 antagonist mode; active compounds read low | B-score at 10 µM | 64,000 tested, 3.4% active;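 active means calcium fluorescence response, raw or row-and-column corrected B-score, differing from the plate sample mean either way at a set confidence level, mostly lower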
Target sequence (P08482 whole entry, looked up): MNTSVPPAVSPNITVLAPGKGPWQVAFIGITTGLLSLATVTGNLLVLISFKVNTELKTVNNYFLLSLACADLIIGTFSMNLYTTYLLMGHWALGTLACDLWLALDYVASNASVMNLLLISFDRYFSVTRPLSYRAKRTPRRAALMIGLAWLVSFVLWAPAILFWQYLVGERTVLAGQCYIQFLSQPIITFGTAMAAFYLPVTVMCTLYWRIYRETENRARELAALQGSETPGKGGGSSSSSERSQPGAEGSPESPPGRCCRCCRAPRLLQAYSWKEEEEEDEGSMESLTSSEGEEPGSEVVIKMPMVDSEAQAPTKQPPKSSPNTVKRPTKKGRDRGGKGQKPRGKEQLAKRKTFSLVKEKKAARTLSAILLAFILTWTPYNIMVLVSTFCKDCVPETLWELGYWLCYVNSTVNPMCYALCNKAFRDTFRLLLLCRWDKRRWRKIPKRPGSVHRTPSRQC
HEK293 NFkB inh = inhibitors of the PMA/ionomycin-induced NF-kB reporter in HEK293 cells | inhibition, % at 3 µM | HEK-293 NF-kB luciferase reporter, luminescence | 62,000 tested, 0.21% active;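 active means inhibition above the mean of all tested compounds plus 3 SD, cut at about 40% in these data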
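Reagent: PMA plus ionomycin mix as NF-kB-activating stimulus. Assay system: NF-kB luciferase reporter HEK-293 cells. Technique: luminescence from luciferase substrate reagent. Incubation: 1 h compound pre-incubation, 16 h PMA/ionomycin at 37 °C. Benchmarks: DMSO only as uninhibited control, 10 µM reference inhibitor as full inhibition. Repeats: tested once.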
M1 agonist = activates the M1 muscarinic receptor; CHO-M1 cells, Fluo-4 calcium fluorescence, agonist mode; active compounds read high; B-score at 10 µM; 64,000 tested, 3% active; AID 626;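 active means fluorescence rise, raw or as B-score row- and column-corrected plate score, outside the 99.7% band of its plate's samples, either direction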
HER2 expr 66K = inhibitors of human Her2 kinase expression; HER2 level % of control, % at 10 µM; SKBR-3 HER2 protein level, AlphaScreen, 18-24 h; active compounds read low; 65,000 tested, 0.69% active;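 active means HER2 level under 5% of the carrier-only control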;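 further: lower value means stronger loss of Her2 protein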
JNK3 inh = blocks human JNK3 kinase activity | purified JNK3 kinase activity, HTS | 60,000 tested, 0.61% active | inhibition, % at 8 µM | P53779 | AID 746; in the data active means inhibition above about 17%
Numbers stand for hits; – = inactive; · = no result given; + = active, no number.

SMILES	BAP1 inh	M1 antag	HEK293 NFkB inh	M1 agonist	HER2 expr 66K	JNK3 inh
Cc1nc(NC2=NCN(Cc3ccco3)CN2)nc2ccccc12	–	-2.91	–	–	–	–
COc1ccc(NC(=O)c2cc3nc(-c4cccs4)cc(C(F)(F)F)n3n2)c(OC)c1	–	·	·	·	·	·
CC(C)n1c(SCCO)nc2c1c(=O)[nH]c(=O)n2C	–	·	·	·	·	·
COc1ccc(C(=O)c2no[n+]([O-])c2C(=O)c2ccc(OC)cc2)cc1	–	–	–	–	-22	–
COc1ccc(OC)c(NC2=C(Cl)C(=O)N(c3cccc(Cl)c3)C2=O)c1	–	·	·	·	·	·
COC(=O)c1cc(-c2cc(C(=O)OC)c3ccccc3n2)nc2ccccc12	–	·	·	·	·	·
Cc1ccc(-c2csc(NC(=O)Nc3ccccc3)n2)cc1	–	·	·	·	·	·
c1ccc2c(c1)OCC(c1nn3c(Cn4nnc5ccccc54)nnc3s1)O2 (configuration not stated)	·	–	–	-3.24	–	–
CCOC(=O)c1ccc(NC2=NC(C)(C)Cc3ccccc32)cc1	–	·	·	·	·	·
CCOc1cc(C(=O)Nc2ccc(N3CCN(S(C)(=O)=O)CC3)cc2)cc(OCC)c1OCC	·	–	–	–	–	–
Fc1ccc(Br)cc1C1C=C(c2ccc(Br)s2)Nc2ncnn21 (configuration not stated)	–	–	–	20.2	–	–
CC1(C)CC(=O)C2=C(C1)OC(N)=C(C#N)C21CCC2(CC1)OCCO2	–	–	–	–	–	–
CCCc1cc(-c2oncc2-c2ccccc2)c(O)cc1OC	–	·	·	·	·	·
CCN(CC)c1ccc2cc(C(=O)Nc3ccc(-n4cnnn4)c(OC)c3)c(=O)oc2c1	–	–	–	20	–	–
CC1=C(C(=O)OCC(Cl)(Cl)Cl)C(c2cccc(Br)c2)NC(=O)N1 (configuration not stated)	–	·	·	·	·	·
Cc1nc(NC(=O)c2ccco2)sc1C(=O)Nc1ccc(Br)cc1	–	–	–	–	-3.0	–
COc1ccc(C(=O)Nc2ccc3nn(-c4ccc(Cl)cc4)nc3c2)cc1	–	·	·	·	·	·
Nc1ccc2ncccc2c1N	–	–	·	–	-18.6	–
COc1cc(OC)cc(-c2cc3nc(C)c(CCC(=O)O)c(C)n3n2)c1	–	–	63.3	–	–	–
O=C1C(Cl)=C(Cl)C(=O)N1CCOCCN1C(=O)C(Cl)=C(Cl)C1=O	–	·	·	·	·	·
CCc1ccc2c(COC(=O)c3n[nH]c4ccccc34)cc(=O)oc2c1	·	–	–	–	–	21
O=c1c2c(nc3n1CCCS3)-c1ccccc1CC21CCCCC1	–	·	·	·	·	·
CCn1c(C(C)NC(C)=O)nc2ccccc21 (configuration not stated)	–	–	–	–	–	31.0
CSc1nnc2c3ccccc3n(CCc3ccccc3)c2n1	–	–	58	–	–	–
COC(=O)c1cccc(C(=O)Nc2ccc([N+](=O)[O-])cc2Br)n1	–	·	·	·	·	·
SMILES	BAP1 inh	M1 antag	HEK293 NFkB inh	M1 agonist	HER2 expr 66K	JNK3 inh
COc1ccc(C(=O)Nc2nc3c(s2)C(=O)CC(C)(C)C3)cc1	–	·	·	·	·	·
Cc1c(NC(=O)Cn2nc(C(=O)O)c3ccccc3c2=O)c(=O)n(-c2ccccc2)n1C	–	1.03	–	–	–	–
Cc1ccc(NC(=O)c2ccccc2F)c(Br)c1	–	·	·	·	·	·
CCOC(=O)c1ccc(NC(=O)CSc2nnnn2CCCO)cc1	–	1.82	–	–	–	–
CCCCC(=O)NC1(C(F)(F)F)C(=O)Nc2c1c(=O)n(C)c(=O)n2C (configuration not stated)	–	1.51	–	–	–	–
Cn1c(SCC(=O)N2CCCCCC2)nc2c([nH]c3ccccc32)c1=O	·	–	–	–	–	·
CCCN1CCCc2cc(CN)ccc21	–	–	–	5.65	–	–
CN(C)c1cc(NC(=O)CN2CCOCC2)c2ccccc2n1	+	–	–	–	–	–
Cn1c(CN2CCCCC2)nc2cc(NS(=O)(=O)c3ccc(Cl)cc3)ccc21	–	–	–	–	–	–
CCCOC(=O)c1cccc(NC(=O)COc2ccc(C)cc2Br)c1	–	·	·	·	·	·
O=C(NC1=NCCS1)C1COc2ccccc2O1 (configuration not stated)	–	–	58.1	–	–	–
Cc1cc(-c2ccccc2)nc(=O)[nH]1	–	–	–	–	-18	–
COC(=O)c1[nH]c2ccc(Br)cc2c1NC(=O)C(C)N1CCN(C2CCCCC2)CC1 (configuration not stated)	–	–	–	–	-4.8	–
COCC(C)n1c(C)cc(C(=O)COC(=O)c2c(NC(C)=O)sc(C)c2C)c1C (configuration not stated)	–	–	–	–	-11.0	–
CC(=O)c1cccc(NC(=O)NCc2cccs2)c1	–	–	–	–	–	–
CCN(CC)c1ccc2c(c1)oc(=O)c1c(Cl)cc(=O)oc12	–	–	–	45	-17	–
CCN(C(=O)c1coc(=O)c2ccccc12)c1cc(OC)ccc1OC	–	·	–	·	–	–
Cc1nc2ccccc2c2oc(C(=O)NCc3ccccn3)cc12	·	–	–	–	–	–
COc1cccc(-n2c(SCC(=O)OC(C)C)nnc2-c2cccnc2)c1	–	2.7	–	–	–	–
O=C(c1ccc(Cl)cc1)N1CCCCC(Sc2nnc(-c3ccc4c(c3)OCO4)o2)C1=O (configuration not stated)	–	–	75.7	–	–	–
COc1ccccc1Cn1c(-c2ccco2)nc2nc3ccccc3nc21	·	–	–	–	–	–
CCC(CC)C(=O)Nc1cc(C)cc(C)c1	–	3.3	–	–	–	–
O=C(CSc1nc2cc(Cl)ccc2s1)N1CCN(C(=O)c2ccco2)CC1	–	–	–	–	–	–
CC(C)(C)n1nc2c(c1NC(=O)c1cccc([N+](=O)[O-])c1)CSC2	–	·	·	·	·	·
CCOC(=O)c1c(-c2ccccc2)csc1NC(=O)CSc1nnnn1C	–	–	–	3.23	–	–
COc1ccccc1NC(=O)CN1C(=O)c2ccccc2C1=O	–	·	·	·	·	·
COc1cc(OC)cc(C(=O)Nc2ccccc2N2CCOCC2)c1	–	–	–	6.5	–	–
O=C1NC(=O)c2c(NC(=O)C3CCCO3)cccc21 (configuration not stated)	·	–	–	–	–	21
Cc1sc(NC(=O)c2ccco2)nc1-c1ccc2c(c1)CC(C)N2C(=O)C1CC1 (configuration not stated)	–	-3.6	–	14	–	–
Cc1n[nH]c(C)c1S(=O)(=O)Nc1ccc2c(c1)OCCO2	–	2.35	–	–	–	–
